Laboratory results published in ChEMBL document CHEMBL1155459, “On-bead screening of a combinatorial fumaric acid derived peptide library yields antiplasmodial cysteine protease inhibitors with unusual peptide sequences” (J Med Chem, 2009).
Square brackets hold non-standard residues; d marks the D form. Peptide text beside a SMILES is read from it. * marks the point of attachment. Fumaroyl(AlaGlyPheOH) = C[C@H](NC(=O)/C=C/C(=O)*)C(=O)NCC(=O)N[C@@H](Cc1ccccc1)C(=O)O; Chg = N[C@H](C(=O)O)C1CCCCC1; Dap = NC[C@H](N)C(=O)O

Legend:
[1] = Inhibition of Plasmodium falciparum falcipain-2 after 12 hrs by fluorescence spectroscopy-based on-bead assay; set-up: concentration or dose not given beside the values; settings: concentration not given here
Summary of the method: (§1)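 Library members on resin (PEGA, theoretical loading 0.40 mmol/g; added as DMSO suspension, 0.64 mM final inhibitor) preincubated with enzyme 12 h, then Cbz-Phe-Arg-AMC 40 μM added; AMC release followed by fluorescence (ex 380/em 460 nm). Kinetics compared with inhibitor-free amino-PEGA resin.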

[2] = molecular target: Rhodesain (Trypanosoma brucei rhodesiense) (UniProt Q95PM0); experiment: Inhibition of Trypanosoma brucei rhodesiense rhodesain after 12 hrs by fluorescence spectroscopy-based on-bead assay; set-up: concentration or dose not given beside the values; settings: concentration not given here; summary of the method: as §1
Chain of Rhodesain (Trypanosoma brucei rhodesiense) (Q95PM0 1-450): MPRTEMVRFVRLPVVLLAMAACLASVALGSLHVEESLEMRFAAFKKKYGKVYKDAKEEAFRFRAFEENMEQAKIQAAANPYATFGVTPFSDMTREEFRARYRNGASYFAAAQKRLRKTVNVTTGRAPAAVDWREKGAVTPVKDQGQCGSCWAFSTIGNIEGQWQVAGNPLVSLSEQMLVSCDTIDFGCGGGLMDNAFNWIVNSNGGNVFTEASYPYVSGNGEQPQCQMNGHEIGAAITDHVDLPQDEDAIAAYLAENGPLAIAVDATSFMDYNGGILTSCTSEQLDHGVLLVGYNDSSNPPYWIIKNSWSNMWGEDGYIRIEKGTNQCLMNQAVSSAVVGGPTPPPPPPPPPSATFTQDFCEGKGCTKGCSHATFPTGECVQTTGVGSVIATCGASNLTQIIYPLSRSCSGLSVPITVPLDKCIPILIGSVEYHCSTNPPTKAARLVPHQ

Compound	inhibition [1] [%]	inhibition [2] [%]
CC(=O)NC[C@H](NC(=O)/C=C/C(=O)N[C@@H](C)C(=O)NCC(=O)N[C@@H](Cc1ccccc1)C(=O)O)C(=O)N[C@@H](Cc1ccccc1)C(=O)N[C@@H](C)C(=O)N[C@H](C(N)=O)C(C)C (HELM PEPTIDE1{[C[C@H](NC(=O)/C=C/C(=O)[*:2])C(=O)NCC(=O)N[C@@H](Cc1ccccc1)C(=O)O].[O=C([C@H](CN[*:3])N[*:1])[*:2]].F.A.V.[am]}|PEPTIDE2{[ac]}$PEPTIDE1,PEPTIDE2,2:R3-1:R2$$$V2.0)	13	17
CC(=O)NC[C@H](NC(=O)/C=C/C(=O)N[C@@H](C)C(=O)NCC(=O)N[C@@H](Cc1ccccc1)C(=O)O)C(=O)N[C@@H](CC(C)C)C(=O)N[C@H](C(=O)N[C@H](C(N)=O)C(C)C)C(C)C (HELM PEPTIDE1{[C[C@H](NC(=O)/C=C/C(=O)[*:2])C(=O)NCC(=O)N[C@@H](Cc1ccccc1)C(=O)O].[O=C([C@H](CN[*:3])N[*:1])[*:2]].L.V.V.[am]}|PEPTIDE2{[ac]}$PEPTIDE1,PEPTIDE2,2:R3-1:R2$$$V2.0)	35	60
CC[C@H](C)[C@H](NC(=O)[C@H](CC(N)=O)NC(=O)/C=C/C(=O)NCC(=O)NCC(=O)N[C@@H](Cc1ccccc1)C(=O)O)C(=O)N[C@@H](C)C(=O)N[C@H](C(N)=O)C(C)C (HELM PEPTIDE1{[O=C(/C=C/C(=O)[*:2])NCC(=O)NCC(=O)N[C@@H](Cc1ccccc1)C(=O)O].N.I.A.V.[am]}$$$$V2.0)	63	55
CC(C)C[C@H](NC(=O)[C@@H](NC(=O)[C@H](CCC(N)=O)NC(=O)/C=C/C(=O)N[C@@H](C)C(=O)NCC(=O)N[C@@H](Cc1ccccc1)C(=O)O)C1CCCCC1)C(=O)N[C@H](C(N)=O)C(C)C (HELM PEPTIDE1{[C[C@H](NC(=O)/C=C/C(=O)[*:2])C(=O)NCC(=O)N[C@@H](Cc1ccccc1)C(=O)O].Q.[O=C([C@@H](N[*:1])C1CCCCC1)[*:2]].L.V.[am]}$$$$V2.0)	47	52
CC(C)[C@H](NC(=O)[C@H](C)NC(=O)[C@@H](NC(=O)[C@H](CCC(N)=O)NC(=O)/C=C/C(=O)N[C@@H](C)C(=O)NCC(=O)N[C@@H](Cc1ccccc1)C(=O)O)C1CCCCC1)C(N)=O (HELM PEPTIDE1{[C[C@H](NC(=O)/C=C/C(=O)[*:2])C(=O)NCC(=O)N[C@@H](Cc1ccccc1)C(=O)O].Q.[O=C([C@@H](N[*:1])C1CCCCC1)[*:2]].A.V.[am]}$$$$V2.0)	55	39
CC(C)C[C@H](NC(=O)[C@H](Cc1ccccc1)NC(=O)/C=C/C(=O)N[C@@H](C)C(=O)NCC(=O)N[C@@H](Cc1ccccc1)C(=O)O)C(=O)N[C@@H](C)C(=O)N[C@H](C(N)=O)C(C)C (HELM PEPTIDE1{[C[C@H](NC(=O)/C=C/C(=O)[*:2])C(=O)NCC(=O)N[C@@H](Cc1ccccc1)C(=O)O].F.L.A.V.[am]}$$$$V2.0)	45	49
CC(C)C[C@H](NC(=O)[C@H](CCC(N)=O)NC(=O)/C=C/C(=O)NCC(=O)NCC(=O)N[C@@H](Cc1ccccc1)C(=O)O)C(=O)N[C@@H](CC(C)C)C(=O)N[C@H](C(N)=O)C(C)C (HELM PEPTIDE1{[O=C(/C=C/C(=O)[*:2])NCC(=O)NCC(=O)N[C@@H](Cc1ccccc1)C(=O)O].Q.L.L.V.[am]}$$$$V2.0)	42	69
CC(=O)NC[C@H](NC(=O)/C=C/C(=O)N[C@@H](C)C(=O)NCC(=O)N[C@@H](Cc1ccccc1)C(=O)O)C(=O)N[C@H](C(=O)N[C@H](C(=O)N[C@H](C(N)=O)C(C)C)C(C)C)C1CCCCC1 ({Fumaroyl(AlaGlyPheOH)}-[Dap](Ac)[Chg]VV-NH2)	40	46
CC(C)[C@H](NC(=O)[C@H](C)NC(=O)[C@@H](NC(=O)[C@H](Cc1ccccc1)NC(=O)/C=C/C(=O)NCC(=O)NCC(=O)N[C@@H](Cc1ccccc1)C(=O)O)c1ccccc1)C(N)=O (HELM PEPTIDE1{[O=C(/C=C/C(=O)[*:2])NCC(=O)NCC(=O)N[C@@H](Cc1ccccc1)C(=O)O].F.[Phg].A.V.[am]}$$$$V2.0)	62	51
CC(C)[C@H](NC(=O)[C@@H](NC(=O)[C@@H](NC(=O)[C@H](CC(N)=O)NC(=O)/C=C/C(=O)NCC(=O)NCC(=O)N[C@@H](Cc1ccccc1)C(=O)O)c1ccccc1)C(C)C)C(N)=O (HELM PEPTIDE1{[O=C(/C=C/C(=O)[*:2])NCC(=O)NCC(=O)N[C@@H](Cc1ccccc1)C(=O)O].N.[Phg].V.V.[am]}$$$$V2.0)	50	45
CC(C)C[C@H](NC(=O)[C@H](Cc1ccccc1)NC(=O)/C=C/C(=O)N[C@@H](C)C(=O)NCC(=O)N[C@@H](Cc1ccccc1)C(=O)O)C(=O)N[C@H](C(=O)N[C@H](C(N)=O)C(C)C)C(C)C (HELM PEPTIDE1{[C[C@H](NC(=O)/C=C/C(=O)[*:2])C(=O)NCC(=O)N[C@@H](Cc1ccccc1)C(=O)O].F.L.V.V.[am]}$$$$V2.0)	36	45
CC(C)C[C@H](NC(=O)[C@H](CC(N)=O)NC(=O)/C=C/C(=O)N[C@@H](C)C(=O)NCC(=O)N[C@@H](Cc1ccccc1)C(=O)O)C(=O)N[C@H](C(=O)N[C@H](C(N)=O)C(C)C)C(C)C (HELM PEPTIDE1{[C[C@H](NC(=O)/C=C/C(=O)[*:2])C(=O)NCC(=O)N[C@@H](Cc1ccccc1)C(=O)O].N.L.V.V.[am]}$$$$V2.0)	43	50
CC(=O)NC[C@H](NC(=O)/C=C/C(=O)N[C@@H](C)C(=O)NCC(=O)N[C@@H](Cc1ccccc1)C(=O)O)C(=O)N[C@@H](CC(C)C)C(=O)N[C@@H](CC(C)C)C(=O)N[C@H](C(N)=O)C(C)C (HELM PEPTIDE1{[C[C@H](NC(=O)/C=C/C(=O)[*:2])C(=O)NCC(=O)N[C@@H](Cc1ccccc1)C(=O)O].[O=C([C@H](CN[*:3])N[*:1])[*:2]].L.L.V.[am]}|PEPTIDE2{[ac]}$PEPTIDE1,PEPTIDE2,2:R3-1:R2$$$V2.0)	41	63
CC[C@H](C)[C@H](NC(=O)[C@H](CCC(N)=O)NC(=O)/C=C/C(=O)NCC(=O)NCC(=O)N[C@@H](Cc1ccccc1)C(=O)O)C(=O)N[C@H](C(=O)N[C@H](C(N)=O)C(C)C)C(C)C (HELM PEPTIDE1{[O=C(/C=C/C(=O)[*:2])NCC(=O)NCC(=O)N[C@@H](Cc1ccccc1)C(=O)O].Q.I.V.V.[am]}$$$$V2.0)	30	37
CC[C@H](C)[C@H](NC(=O)[C@H](CNC(C)=O)NC(=O)/C=C/C(=O)NCC(=O)NCC(=O)N[C@@H](Cc1ccccc1)C(=O)O)C(=O)N[C@H](C(=O)N[C@H](C(N)=O)C(C)C)C(C)C (HELM PEPTIDE1{[O=C(/C=C/C(=O)[*:2])NCC(=O)NCC(=O)N[C@@H](Cc1ccccc1)C(=O)O].[O=C([C@H](CN[*:3])N[*:1])[*:2]].I.V.V.[am]}|PEPTIDE2{[ac]}$PEPTIDE1,PEPTIDE2,2:R3-1:R2$$$V2.0)	28	41
CC[C@H](C)[C@H](NC(=O)[C@H](CNC(C)=O)NC(=O)/C=C/C(=O)N[C@@H](C)C(=O)NCC(=O)N[C@@H](Cc1ccccc1)C(=O)O)C(=O)N[C@@H](C)C(=O)N[C@H](C(N)=O)C(C)C (HELM PEPTIDE1{[C[C@H](NC(=O)/C=C/C(=O)[*:2])C(=O)NCC(=O)N[C@@H](Cc1ccccc1)C(=O)O].[O=C([C@H](CN[*:3])N[*:1])[*:2]].I.A.V.[am]}|PEPTIDE2{[ac]}$PEPTIDE1,PEPTIDE2,2:R3-1:R2$$$V2.0)	28	26
